# From PubChem BioAssay
# Casp6 inh – human caspase-6 inhibitors, primary screen, biochemical, VEID-R110 fluorescence, single point, set 2. purified caspase-6, Z-VEID-R110 cleavage fluorescence. inhibition, % at 12.5 µM. hit rate 0.53% among 350,000. AID 686996, 2013;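 active means mean inhibition across replicates at least about 35%, with every replicate also reaching that limit, limit read from the data; inconclusive means only one of the two criteria met; inactive means neither criterion met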;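 further: 0% = median of neutral control wells and 100% = no fluorescence left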
# Target sequence (P55212 24-179 limits assumed): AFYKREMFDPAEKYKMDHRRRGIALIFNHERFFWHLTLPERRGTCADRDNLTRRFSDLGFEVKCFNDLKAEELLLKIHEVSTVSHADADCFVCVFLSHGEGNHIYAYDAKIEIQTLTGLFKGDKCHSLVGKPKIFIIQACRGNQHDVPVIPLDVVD
# Target sequence (P55212 194-293 limits assumed): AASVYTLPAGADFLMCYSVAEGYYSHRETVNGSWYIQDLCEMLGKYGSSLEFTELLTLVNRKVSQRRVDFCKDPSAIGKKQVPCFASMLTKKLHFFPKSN
# PGC1a acetyl inh – inhibitors of PGC1a acetylation signal, primary screen, cell-based, U2OS, AlphaScreen, inhibitor mode. hit rate 0.17% among 350,000. AID 651687, 2012. AlphaScreen anti-acetyl-lysine; with virally co-expressed GCN5 acetyltransferase. inhibition, % at 15.6 µM;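 active means every replicate shows inhibition of at least 40%; inconclusive means mean inhibition at least 40% but some replicate below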;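 further: 0% = neutral control wells and 100% = positive control wells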
# ARNT TACC3 PPI – disruptors of ARNT/TACC3 protein interaction, primary screen, biochemical, AlphaScreen, single concentration; inhibition, % at 9.99 µM; AlphaScreen His-ARNT PAS-B/GST-TACC3 binding, luminescence; TACC3 fragment carries E629A point mutation; Transforming acidic coiled-coil-containing protein 3 (Homo sapiens), Q9Y6A5; hit rate 0.66% among 390,000;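 active means mean inhibition of replicates at least 50% and at least half of replicates each reaching 50%; inconclusive means half or more replicates reach 50% but mean below 50%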;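 further: 0% = complete ARNT plus TACC3 wells and 100% = ARNT alone without TACC3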
# ERAP1 inh – human ERAP1 aminopeptidase inhibitors, primary screen, biochemical, single point, plate reader; hit rate 0.15% among 340,000; recombinant ERAP1, Leu-AMC fluorescence, 60 min; AID 652197, 2013; inhibition, % at 10.7 µM;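 active means mean replicate inhibition of at least 30%, or all replicates individually reaching that 30% level; inactive means mean below 30% and not every replicate reaching it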;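 further: 0% = neutral control wells and 100% = L-leucinethiol positive control wells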
# S100A4 MyoIIA – inhibitors of S100A4-myosin IIA peptide binding, primary screen, biochemical, fluorescence polarization, TAMRA-MyoIIA peptide; hit rate 0.14% among 360,000; inhibition, % at 10.7 µM; AID 652163, 2013;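 active means mean inhibition of at least 70% across replicates, with every replicate also reaching that level; inconclusive means mean inhibition reaches 70% but some replicates fall short; inactive means mean inhibition below 70%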
# Target sequence (P26447 whole entry, looked up): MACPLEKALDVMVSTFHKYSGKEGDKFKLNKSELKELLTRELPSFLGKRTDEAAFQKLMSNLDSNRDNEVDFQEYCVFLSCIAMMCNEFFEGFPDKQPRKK
#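 System – human S100A4 monomer protein, biochemical binding assay · Buffer or medium – Calcium-containing HEPES buffer, pH 7.2 · Timing – 5 min between mix addition and reading · Also added – TAMRA-labelled myosin IIA heavy-chain peptide probe, 5 nM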
# rRNA inh HTS – reduced GFP signal of wild-type E. coli, primary screen, bacterial rRNA inhibitor project, GFP/RFP fluorescence, OD600, single point; AID 720706, 2013; hit rate 1.6% among 350,000; E. coli WT GFP vs humanized-ribosome RFP mutants, 24 h; active compounds read low; DMSO median 0, no signal -100; GFP signal change (wild-type ribosome), % (no concentration beside the values);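 active means significant combined selectivity score with lowered wild-type GFP, culture density cut under 30%, mutant RFP and density less affected; inactive means any of these conditions unmet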
# AID977621 – growth inhibition of wild-type GFP E. coli, dose response, H69 mutant RFP, cherry-pick; 1,900 tested, under 10 active; shares compounds with rRNA inh HTS; activity change, negative = inhibition at 50 µM; E. coli wild-type GFP strain growth, fluorescence, 24 h;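 active means Wild-type ribosome reporter drop at least double the humanized mutant ribosome reporter drop, growth loss under a set limit; inconclusive means no clear call, values can overlap the other calls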;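 further: wild-type GFP and H69 mutant RFP strains grown together 50/50 in each well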
# AID977628 – E. coli growth inhibition, wild-type GFP versus h24 humanized RFP strain, dose response, h24 mutant RFP vs wild-type GFP, cherry-pick | activity change, negative = inhibition at 50 µM | shares compounds with rRNA inh HTS | E. coli WT GFP strain growth, fluorescence, 24 h | 1,900 tested, under 10 active | AID 977628, 2014;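 active means compound lowering the normal-ribosome reporter at least twice as much as the humanized-ribosome reporter, growth loss under a set limit; inconclusive means no clear call, values can overlap the other calls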;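 further: wild-type GFP and h24 humanized RFP strains co-cultured 1 to 1 per well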
# An asterisk follows results filed as active; ? = inconclusive; . = no result given. The list is not random: actives were taken first. Their share in the collection is about 2.4%.
SMILES,Casp6 inh,PGC1a acetyl inh,ARNT TACC3 PPI,ERAP1 inh,S100A4 MyoIIA,rRNA inh HTS,AID977621,AID977628
CCCC#Cc1ccc2c(c1)O[C@@H](CN(C)C(C)=O)[C@@H](C)CN([C@@H](C)CO)S2(=O)=O,1,0,0,-1,-6,-2,.,.
CCNC(=O)C1(C)CCCN(Cc2cccc3ccccc23)C1 (stereo not drawn),-2,1,.,2,0,-23*,.,?
CC(=O)Oc1ccc(N(c2ccccc2)S(=O)(=O)c2ccc(C)cc2)cc1,6,-14,1,2,5,-24*,.,-5
COc1ccc2c3c(n(C)c2c1)[C@@H](CO)N(C(=O)c1cnccn1)CC31CN(C)C1,-6,8,.,-6,-2,0,.,.
Cc1cc(C(N)=O)nn1-c1c(Cl)cc(Cl)cc1Cl,-2,1,-3,0,-1,-31*,-3.5,.
CCOC(=O)/C(C#N)=C/Nc1ccccc1NS(=O)(=O)c1ccc(C)c(C)c1,-1,2,-2,-4,-1,9,.,.
CC1Cc2ccccc2N1C(=O)COc1ccc2c(c1)OCO2 (stereo not drawn),-22,-6,1,31*,2,-22*,.,-14
CC(C)(C)N(Cc1ccccc1)C(=O)COC(=O)Cn1cnc2ccccc2c1=O,0,6,-3,-1,-3,-32*,-1.2,-2.9
COc1ccccc1Cc1c(-c2ccc(F)cc2)nc2ccc(Br)cn12,0,-5,.,.,-9,-24*,-13,-12
Cc1cc(C)n2nc(C(=O)Nc3cccc(S(=O)(=O)N(C)c4ccccc4)c3)nc2n1,3,.,-3,0,1,-26*,-15,.
Cc1cccc(C(=O)N[C@H](C(=O)Nc2ncc(C)s2)C(C)C)c1,0,.,-10,6,0,2,.,.
COCOc1ccc(-c2cc(=O)c3c(OCOC)cc(OCOC)cc3o2)cc1,.,-16,.,.,.,.,.,.
O=C(NC[C@H]1[C@H](c2ccccc2)[C@@H](CO)N1Cc1ccccn1)C1CCCC1,-1,7,18,4,6,0,.,.
O=C(CCl)N(c1ccccc1)c1c[nH]c2ccccc12,.,-1,-6,.,.,.,.,.
CNC[C@H]1OCCCC[C@@H](C)Oc2ccc(NC(=O)Nc3ccc(C(F)(F)F)cc3)cc2C(=O)N([C@H](C)CO)C[C@@H]1C,1,6,11,3,-2,-7,.,.
C[N+]1(C2CCC3CCC2C3O)CCCC1 (stereo not drawn),-9,7,-4,12,5,11,.,.
COc1ccc(NC(=O)Nc2ccc3c(c2)OC[C@H](C)NC[C@H](C)[C@@H](OC)CN(C)C3=O)cc1,0,7,.,-1,12,-2,.,.
CC(C)OC(=O)C[N+](C)(C)CCN1C(=O)C2C(c3ccccc3)C=CC(c3ccccc3)C2C1=O (stereo not drawn),-5,7,0,-2,-3,-34*,-13,-14
